Series [1] deals with Hepatitis C virus. The series can be described thus: Antiviral activity against HCV1B BM4-5 infected in human Huh7.5 cells assessed as decrease in intracellular viral RNA treated for 3 days measured 24 hrs after last dose by luciferase reporter gene-based […]. The format is functional, organism-based, Hepacivirus hominis. To be noted: genotype 1b BM4-5, Huh-7. The procedure, abridged:
(§1)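 Huh-7.5.1 human hepatoma cells stably carried the BM4-5 FEO (genotype 1B) or SGR-JFH-1 FEO (genotype 2A) replicon, selected with 500 μg/ml G-418. Cells were seeded at 10,000 per well and incubated with compound up to 100 μM (0.3% DMSO final) for 48 to 72 h. Luciferase light units gave dose-response EC50s. Each condition was run in triplicate, with 3 or 4 experimental replicates.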
In general terms: In a reporter assay the amount or activity of a reporter protein is the signal.

Series [2] has as its system Hepatitis C virus. The series can be described thus: Antiviral activity against HCV2A SGR-JFH-1 infected in human Huh7.5 cells assessed as decrease in intracellular viral RNA treated for 3 days measured 24 hrs after last dose by luciferase reporter gene-based […]. The format is functional, organism-based, Hepacivirus hominis. Particulars: genotype 2a SGR-JFH-1, Huh-7. A digest of the protocol: as §1

The nature of series [3]: Selectivity index, ratio of CC50 for human Huh7.5 cells to EC50 for HCV genotype 1B BM4-5 infected in human Huh7.5 cells. Also noted: species or system Huh-7. A digest of the protocol: (§2)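 SI is CC50 divided by EC50, both from the same BM4-5 FEO (1B) or SGR-JFH-1 FEO (2A) replicon Huh-7.5.1 cultures. Cells (10,000 per well) got compound up to 100 μM (0.3% DMSO final) for 48 to 72 h. EC50 came from the luciferase read-out, CC50 from a fluorescent viability/death assay. Each condition was run in triplicate.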

A short description of series [4]: Selectivity index, ratio of CC50 for human Huh7.5 cells to EC50 for HCV genotype 2A SGR-JFH-1 infected in human Huh7.5 cells. Also noted: species or system Huh-7. The procedure, abridged: as §2
Series [5] in a line: Cytotoxicity against human Huh7.5 cells administered for 3 days measured 24 hrs after last dose by neutral red dye uptake assay. It is filed as cell-based, Huh-7.

pEC50: −log10 of the molar value.

Six compounds from ChEMBL document CHEMBL1649435, “The octadecyloxyethyl ester of (S)-9-[3-hydroxy-2-(phosphonomethoxy) propyl]adenine is a potent and selective inhibitor of hepatitis C virus replication in genotype 1A, 1B, and 2A replicons” (Antimicrob Agents Chemother, 2009) can be followed below.

As to `CCCCCCCCCCCCCCCCCCOCCOP(=O)(O)CO[C@@H](CO)Cn1cnc2c(N)ncnc21`, the results for the pEC50 in series [1] and in series [2] were 5.15 and 4.57, respectively. In addition, the “Selectivity Index” value in series [3] is recorded as above 14; in series [4] it was above 4. Further, the CC50 (commonly the concentration at which the toxic effect on the cells reaches its halfway point) at 72 h in series [5] is above 100 µM.
Take `Nc1ncnc2c1ncn2C[C@H](CO)OCP(=O)(O)O`: the negative logarithm of the EC50 (pEC50) in series [1] and in series [2] was below 4.00 throughout. The compound also registered a CC50 at 72 h in series [5] above 100 µM.
As for `CCCCCCCCCCCCCCCCOCCCOP(=O)(O)CO[C@@H](CO)Cn1cnc2c(N)ncnc21`, the results for the pEC50 in series [1] and in series [2] were 5.17 and 4.39, respectively. Also, the “Selectivity Index” value is above 15 in series [3] and above 2 in series [4]. Moreover, the CC50 at 72 h in series [5] was above 100 µM.
`Nc1ncnc2c1ncn2C[C@@H](CO)OCP(=O)(O)O`: the pEC50 in series [1] and in series [2] was below 4.00 in each case. In series [5], this compound returned a CC50 at 72 h above 100 µM.
With `CCCCCCCCCCCCCCCCOCCCOP(=O)(O)CO[C@H](CO)Cn1cnc2c(N)ncnc21`, the pEC50 (commonly −log10 of the EC50, conventionally taken in molar units) in series [1] was 5.69; in series [2] it was 5.19. Besides, the “Selectivity Index” value is on record as 42 in series [3] and 13 in series [4]. Moreover, the midpoint of cytotoxicity in series [5], the CC50 at 72 h, lay at 85.3 µM.
For `CCCCCCCCCCCCCCCCCCOCCOP(=O)(O)CO[C@H](CO)Cn1cnc2c(N)ncnc21` the same measures were 5.88, 6.16, 27, 52 and 35.6 µM.
